Reference: ChEMBL document CHEMBL4732121, “Imidazo[1,2-a]quinoxalines for melanoma treatment with original mechanism of action” (Eur J Med Chem, 2021)

Legend:
A-375 = assay: Antiproliferative activity against human A-375 cells assessed as reduction in cell viability measured after 96 hrs by MTT assay; type: functional, cell-based; settings: Homo sapiens, A-375, 96 h
Outline: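 A375 cells in RPMI-1640 with 10% heat-inactivated FBS, 2 mM L-glutamine and antibiotics, 37°C, 5% CO₂. Seeded at 5000 cells/well and attached overnight, then exposed to 10⁻⁵–3.2.10⁻⁹ M in 0.15% DMSO/medium for 96 h. MTT at 0.5 mg/ml final for 4 h, formazan dissolved in 10% SDS/0.01 M HCl, OD 570 nm. At least three experiments in triplicate; IC50 from sigmoidal dose–response curves.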

MeWo = assay: Antiproliferative activity against human MeWo cells assessed as reduction in cell viability measured after 96 hrs by MTT assay; type: functional, cell-based
[1] = Inhibition of pig brain tubulin polymerization at 5 uM measured after 45 mins by turbidimetry based spectrophotometric method relative to control; type: tissue-based, Sus scrofa; settings: 0.75 h
IPC-298 = assay: Antiproliferative activity against human IPC-298 cells assessed as reduction in cell viability measured after 96 hrs by MTT assay; type: functional, cell-based; settings: IPC-298, 96 h
A2058 = assay: Antiproliferative activity against human A2058 cells assessed as reduction in cell viability measured after 96 hrs by MTT assay; type: functional, cell-based; settings: A2058, 96 h

Row | SMILES | IC50 (A-375) | further results
1 | NCCNc1nc2ccccc2n2c(-c3ccc(O)c(O)c3)cnc12 | 1280 nM | –
2 | CNc1nccn2c(-c3ccc(OC)c(OC)c3)cnc12 | > 10000 nM | –
3 | CNc1nc2cc(C(F)(F)F)ccc2n2c(-c3ccc(O)c(O)c3)cnc12 | 6910 nM | –
4 | COc1ccc(-c2cnc3c(N(C)C)nc4ccccc4n23)cc1OC | 414 nM | –
5 | COc1ccc(-c2cnc3c(OC)nc4ccccc4n23)cc1OC | 2930 nM | –
6 | NCCCCCCNc1nc2ccccc2n2c(-c3ccc(O)c(O)c3)cnc12 | 5690 nM | –
7 | CNc1nc2cc(OC(F)(F)F)ccc2n2c(-c3ccc(O)c(O)c3)cnc12 | 199 nM | –
8 | Oc1ccc(-c2cnc3c(N4CCNCC4)nc4ccccc4n23)cc1O | > 10000 nM | –
9 | COc1ccc(-c2cnc3c(NCCNC(=O)OC(C)(C)C)nc4ccccc4n23)cc1OC | > 10000 nM | –
10 | CNc1nc2ccccc2n2c(-c3cccc(OC)c3)cnc12 | 383 nM | IC50 (MeWo): 125 nM; inhibition (INH) [1]: 84%; IC50 (IPC-298): 469 nM; IC50 (A2058): 185 nM
11 | CNc1nc2ccccc2n2c(-c3ccc(OC)c(OC)c3)cnc12 | 193 nM | –
12 | CNc1nc2ccccc2n2c(Br)cnc12 | 2350 nM | –
13 | NCCCNc1nc2ccccc2n2c(-c3ccc(O)c(O)c3)cnc12 | 5590 nM | –
14 | CNc1nc2ccc(C(F)(F)F)cc2n2c(-c3ccc(O)c(O)c3)cnc12 | > 10000 nM | –
